Bioassay records from PubChem.
Sampled rows, rich in hits. Any-hit rate of the full collection: about 2.9%.
ABHD4 inh: ABHD4 inhibitors, primary screen, biochemical, fluorescence polarization, mouse; AID 720543, 2013; 0.54% of 370,000 active; inhibition, % at 8.92 µM; purified mABHD4, FP-Rh probe fluorescence polarization;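 active means inhibition exceeding the mean over every tested compound plus 3 SD, cut at about 30% in these data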;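 further: 0% = plate median of compound wells and 100% = S159A mutant with DMSO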
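Material: mouse ABHD4 enzyme, wild type; Benchmarks: S159A mutant high control, sample median low control; Buffer or medium: HEPES pH 7.0, NaCl, Pluronic buffer; Signal: fluorescence polarization; Read-out: percent inhibition of probe binding, normalized to plate controls; Timing: pre-incubation 45 min, probe exposure 60 min, at 25 °C; Dosing: 8.92 µM, single dose.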
ATG4B inh: ATG4B protease inhibitors, primary screen, biochemical, fluorescence, uHTS; AID 504462, 2011; 0.51% of 340,000 active; inhibition, % at 8.33 µM; Cysteine protease ATG4B (Homo sapiens), Q9Y4P1; ATG4B cleavage of LC3-PLA2, NBD-HPC fluorescence, 1 h; in the data active means inhibition above about 40%
HTRA1 inhibitor: HTRA1 serine protease inhibitors, primary screen, biochemical, fluorescence polarization, HTS; AID 504803, 2011; recombinant HTRA1, FP-rhodamine activity-based probe; inhibition, % at 5.96 µM; 0.5% of 340,000 active; Q92743; in the data active means inhibition above about 36%;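 further: 0% = enzyme with DMSO and 100% = wells lacking enzyme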
PRMT1 FP inh: PRMT1 methyltransferase inhibitors, primary screen, biochemical, fluorescence polarization | Protein arginine N-methyltransferase 1 (Homo sapiens), Q99873 | recombinant PRMT1, activity-based probe fluorescence polarization | inhibition, % at 2.79 µM | 1.3% of 370,000 active;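 active means inhibition above about 21% made by adding two undisclosed values, limit read from the data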
Target sequence (Q99873 whole entry, looked up): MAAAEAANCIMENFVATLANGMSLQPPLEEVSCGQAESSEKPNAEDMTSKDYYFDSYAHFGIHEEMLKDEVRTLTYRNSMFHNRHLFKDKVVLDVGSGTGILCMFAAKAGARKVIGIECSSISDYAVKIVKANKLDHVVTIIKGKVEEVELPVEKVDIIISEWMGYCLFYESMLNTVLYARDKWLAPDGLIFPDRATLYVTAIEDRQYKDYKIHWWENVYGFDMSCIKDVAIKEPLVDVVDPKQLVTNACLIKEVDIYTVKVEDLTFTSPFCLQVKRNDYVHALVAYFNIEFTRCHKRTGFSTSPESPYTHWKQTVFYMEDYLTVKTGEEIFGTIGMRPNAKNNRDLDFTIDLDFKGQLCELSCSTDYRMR
SIAE inh: human SIAE inhibitors, primary screen, biochemical, fluorescence polarization, FP-Rh probe, 1536-well HTS; Sialate O-acetylesterase (Homo sapiens), Q9HAT2; 0.69% of 370,000 active; AID 1053197, 2014; SIAE FP-Rh probe binding; inhibition, % at 9.66 µM;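 active means inhibition above a cutoff: mean of compounds within the control limits plus 3 SD of those, cut at about 17% in these data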;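 further: 0% = plate median of compound wells and 100% = probe without SIAE protein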
TCR-CD3 inh: inhibitors of human TCR-CD3 interaction, primary screen, biochemical, fluorescence, TAMRA-labeled TCR probe | T-cell receptor (TCR) | 0.37% of 360,000 active | AID 651800, 2012 | inhibition, % at 9.4 µM; in the data active means inhibition above about 19%;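 further: recombinant mutant TCR 2C K166C tagged with TAMRA read by polarization; 0% = receptor in buffer alone and 100% = receptor with positive control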
mABHD4 conf: ABHD4 inhibitors, retest, confirmation, biochemical, fluorescence polarization, mouse; shares compounds with ABHD4 inh; purified mABHD4, FP-Rh probe fluorescence polarization; inhibition, % at 8.92 µM; 55% of 1,800 active;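 active means mean inhibition across replicates above the hit cutoff set in the primary screen, cut at about 30% in these data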;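 further: 0% = wild-type ABHD4 with DMSO and 100% = catalytically dead S159A mutant with DMSO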
* hit, by the source's call; x = no result given.

SMILES	ABHD4 inh	ATG4B inh	HTRA1 inhibitor	PRMT1 FP inh	SIAE inh	TCR-CD3 inh	mABHD4 conf
COc1cccc2c(=O)c3cccc(N)c3[nH]c12	58.1*	2.1	31.6	17.1	6.4	17.9	65.6*
CC(=O)Oc1ccc2c(=O)c(-c3ccccc3)coc2c1	0.6	-0.2	-2.7	-1.4	-2.2	3.7	x
Cc1ccc(S(=O)(=O)/N=C2\C=C(NS(=O)(=O)c3ccccc3)C(=O)c3ccccc32)c(C)c1	49.8*	-0.3	-1.0	0.7	6.7	-2.8	35.6*
CCCCNc1c(-c2cccc(-c3ccc(OC)cc3)c2)nc2ccc(C)cn12	30.1*	27.7	-18.2	0.2	4.9	6.5	35.4*
O=C(O)COc1ccccc1/C=C1\SC(=S)N(NC(=O)c2ccccc2O)C1=O	-137.9	8.8	-1.8	17.3	-26.4	-11.0	x
CCCCCCCCNC(=O)C1CSCCS(=O)(=O)N1Cc1ccccc1 (configuration not stated)	-8.1	x	x	-2.4	-5.0	x	x
CC(=O)OCC1=C(C(=O)O)N2C(=O)C(NC(=O)Cn3nc(C(F)F)c(Cl)c3C)C2SC1 (configuration not stated)	4.8	9.5	-19.2	20.0	1.1	5.3	x
CC(C)OC(=O)CSc1nnc(-c2cnccn2)n1C	116.3*	-5.0	2.8	-1.5	-1.7	2.4	-14.2
Cc1ccc(-c2ccc(C3C(C#N)=C(N)Oc4n[nH]c(C)c43)o2)cc1 (configuration not stated)	12.5	0.7	4.5	7.9	12.7	0.4	x
O=C(NCCO)c1ccc(Cl)c(Cl)c1	2.5	-2.7	12.1	-0.3	3.7	-3.8	x
O=[N+]([O-])c1ccc2c(c1)nc1n2CCCCC1	-1.5	-5.3	4.3	0.5	-4.0	-0.8	x
CCN1CCSc2ccc(C(=O)NCc3cccc(F)c3)cc21	0.2	18.5	1.8	13.4	7.1	2.8	x
O=C(Nc1ccccc1F)Nc1cccc2ccc(O)cc12	30.9*	-18.7	32.6	5.8	10.7	1.2	43.2*
CCOC(=O)[C@]12CCCCC/C=C\1N(CCc1ccc(Cl)cc1)C(=O)[C@H]2CC(=O)NCc1ccc(OC)c(OC)c1	-4.2	x	x	-2.2	-13.1	x	x
Cc1cc(=O)oc2c(O)c(O)ccc12	29.6*	7.3	12.7	11.8	10.1	10.0	1.1
CCOc1ccccc1C1C(C(N)=O)=C(C)Nc2nc(CCCO)nn21 (configuration not stated)	31.3*	2.9	-7.2	1.1	-3.9	-5.0	8.2
CS(=O)(=O)N[C@@H]1C[C@@H]2O[C@H](CO)CC[C@@H]2O[C@@H]1CCc1ccc(-c2ccccc2F)cc1	-0.9	x	x	-2.9	0.8	x	x
C=CCN(CC#Cc1cccnc1)Cc1ccc(OC)cc1OC	4.2	x	x	-0.3	0.7	x	x
CC1(c2nnnn2Cc2ccccc2)CN(S(C)(=O)=O)CC(=O)N1Cc1cccs1 (configuration not stated)	-1.1	x	x	-5.1	5.2	x	x
COc1cc(C2c3sc(=O)[nH]c3SC3C(=O)N(c4ccc(Br)cc4)C(=O)C32)ccc1O (configuration not stated)	33.9*	-8.9	-0.2	8.0	-2.1	5.0	14.8
COc1ccc(NS(=O)(=O)c2cc(N)ccc2N2CCCC2)cc1	39.5*	-11.2	10.9	7.4	16.2	-4.6	32.5*
Cc1cc2c(cc1C)N(C(=O)CSC1=NCCS1)C(C)(C)c1ssc(=S)c1-2	37.0*	-4.6	30.1	7.2	8.5	3.2	14.0
CCCCNc1c(-c2ccc(-c3cccc(Cl)c3)cc2)nc2ccccn12	39.8*	21.1	-14.0	1.4	8.4	0.9	31.7*
